# In ChEMBL document CHEMBL4007436, “Synthesis of Novel Synthetic Vitamin K Analogues Prepared by Introduction of a Heteroatom and a Phenyl Group That Induce Highly Selective Neuronal Differentiation of Neuronal Progenitor Cells” (2017):
# Active and inactive are the calls of the source. The calls are words filed in the database; no cut-off is given here.
# Columns and labels:
# [1] = system: Neuronal progenitor cell; experiment: Induction of neuronal differentiation in C57BL/6J mouse neuronal progenitor cells assessed as expression of Map2 at 1 uM treated for every second day for 4 days measured after 48 hrs by DAPI-staining based immunofluorescence method; type: functional
# Summary of the method: (§1)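 Neural stem cells taken from embryonic day 14 cerebrum of C57BL/6J mice, dispersed with trypsin/DNase I at 37 °C, seeded and grown 1 day at 37 °C, 5% CO2. Medium replaced with 10% FCS DMEM (low glucose) containing 1 µM analogue; ethanol at 0.1% as control. After 48 h, cells permeabilized with 0.2% Triton X-100. Staining used anti-Map2 (CF594, red) and anti-Gfap (CF488A, green), each overnight at 4 °C, with DAPI nuclei, then fluorescence microscopy.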
# [2] = system: Neuronal progenitor cell; experiment: Induction of neuronal differentiation in C57BL/6J mouse neuronal progenitor cells assessed as expression of Gfap at 1 uM treated for every second day for 4 days measured after 48 hrs by DAPI-staining based immunofluorescence method; type: functional; summary of the method: as §1
# [3] = Induction of neuronal differentiation in C57BL/6J mouse neuronal progenitor cells assessed as fold increase in Map2/beta-actin mRNA level at 1 uM treated for every second day for 4 days by RT-PCR analysis relative to control; type: functional, Neuronal progenitor cell
# Summary of the method: (§2)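 C57BL/6J E14 mouse cerebral neural stem cells were cultured 24 h after seeding. They were then treated with 1 µM analogue or ethanol control for 4 days, dosed every second day. mRNA was extracted, and Map2, Gfap and β-actin were quantified by real-time PCR. Map2/β-actin or Gfap/β-actin ratios were normalized to the EtOH control (set at 1.0). Values are means of three independent experiments; significance by Dunnett's t-test.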
# [4] = system: Neuronal progenitor cell; experiment: Induction of neuronal differentiation in C57BL/6J mouse neuronal progenitor cells assessed as increase in relative ratio of Map2/Gfap mRNA level at 1 uM treated for every second day for 4 days by RT-PCR analysis relative to control; type: functional, cell-based
# Summary of the method: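 E14 C57BL/6J mouse cerebral neural progenitor cells were treated with 1 µM analogue or ethanol every second day for 4 days. Map2 and Gfap mRNA (each relative to β-actin) were measured by real-time PCR. The Map2/Gfap ratio was calculated and normalized to the EtOH control (set at 1.0).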
# [5] = system: Neuronal progenitor cell; experiment: Induction of neuronal differentiation in C57BL/6J mouse neuronal progenitor cells assessed as increase in Map2/beta actin mRNA level at 1 uM treated for every second day for 4 days by RT-PCR analysis relative to control; type: functional, cell-based; summary of the method: as §2
# [6] = system: Neuronal progenitor cell; experiment: Induction of neuronal differentiation in C57BL/6J mouse neuronal progenitor cells assessed as increase in Gfap/beta-actin mRNA level at 1 uM treated for every second day for 4 days by RT-PCR analysis relative to control; type: functional, cell-based; summary of the method: as §2
SMILES,Activity [1],Activity [2],fold change (FC) [3],Activity [4],Activity [5],Activity [6]
CC1=C(C/C=C(\C)CC/C=C(\C)CNc2ccc(F)cc2)C(=O)c2ccccc2C1=O,Active,inactive,> 2,Active,–,–
CC1=C(C/C=C(\C)CC/C=C(\C)CNc2ccccc2)C(=O)c2ccccc2C1=O,–,–,–,–,Active,–
CC1=C(C/C=C(\C)CC/C=C(\C)CC/C=C(\C)COc2cccc(C)c2)C(=O)c2ccccc2C1=O,Active,inactive,–,Active,Active,–
CC(C)=CCC/C(C)=C/CC/C(C)=C/CC/C(C)=C/CC1=C(C)C(=O)c2ccccc2C1=O [MENATETRENONE],Active,Active,>2,–,–,Active
CC1=C(C/C=C(\C)CC/C=C(\C)CC/C=C(\C)COc2ccccc2)C(=O)c2ccccc2C1=O,–,–,–,–,Active,–
